Where “and” joins values, the source holds several entries; their conditions need not be identical. Equal entries are not always repeated. Entries after “also recorded” stand apart in the source; their conditions may differ.
Experiments:
[1] = assay type: in vivo, patients
[2] = Pharmacokinetics of 2DG in plasma; assay type: in vivo, patients
How it was run: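 Blood samples (5 ml each) were drawn predose, hourly to 6 hr after oral 2DG on cycle 1 day 1, at 24 and 48 hr after cycle 1 day 1, and again on cycle 2 day 1. Plasma extracts were derivatized to 2-aminobenzoic acid derivatives, and 2DG was quantified by HPLC with fluorometric detection.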

FDG uptake = test: FDG-PET imaging at baseline and day 2: effect of 2DG on FDG uptake; assay type: in vivo, patients
How it was run: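 FDG-PET scans were taken at baseline, cycle 1 day 2 and cycle 2 day 15, with 2DG given orally on days 1–14 of 21-day cycles. FDG uptake was expressed as SUV at a selected tumor site divided by liver SUV, with liver serving as the control. Baseline and day 2 ratios were compared in nine patients.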

p62 = p62 protein in peripheral blood mononuclear cells by Western blot; assay type: in vivo, patients; details: PBMCs, immunoblot, normalized to α-tubulin
How it was run: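 PBMCs were collected from six patients at baseline, 4 hr and 24 hr. Extracts were prepared in Laemmli buffer, resolved by SDS–PAGE and transferred to PVDF. Blots were probed for p62 and α-tubulin, then detected with HRP secondary antibody and ECL. Scanned bands were quantified by optical density, and p62 was normalized to α-tubulin.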

[3] = tested on: castrate-resistant prostate cancer (CRPC); test: Clinical outcome; assay type: in vivo, patients
How it was run: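 Oral 2DG, aqueous solution formulated at 100 mg/ml in water, given daily on days 1–14 of 21-day cycles. Dose cohorts were 30, 45 and 60 mg/kg. Each dose was given 1 hr before breakfast, followed by a ~50 ml water rinse of the dosing container. Patients with CRPC were followed for PSA and radiographic disease status across cycles.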

prostate cancer cells = details: cited from earlier work
[4] = cycle 1, 30 mg/kg/day oral, n = 3, mean ± SD
[5] = cycle 1, 45 mg/kg/day oral, n = 4, mean ± SD
[6] = cycle 1, 60 mg/kg/day oral, n = 4, mean ± SD
[7] = cycle 2, 30 mg/kg/day oral, n = 3, mean ± SD
[8] = cycle 2, 45 mg/kg/day oral, n = 4, mean ± SD
[9] = cycle 2, 60 mg/kg/day oral, n = 4, mean ± SD

O=CC[C@@H](O)[C@H](O)[C@H](O)CO [2DG, 2-deoxyglucose]
dose-limiting toxicity ([1]; human, in vivo, 60 mg/kg, 3 weeks): grade 3 asymptomatic QTc prolongation | patients with grade 2 fatigue ([1]; in vivo): three | tolerability ([1]; in vivo, 45 mg/kg): well tolerated | QT interval ([1]; in vivo, 60 mg/kg): prolonged | recommended phase II dose ([1]; oral, days 1–14 of a 21-day cycle): 45 mg/kg | AUC [2, 4]: 821.2±236.2 μmol/Lhr | Clearance [2, 4]: 232.0 ± 63.8 mL/h | Cmax [2, 4]: 277 ± 18.6 µM | AUC [2, 5]: 1107.7±213.3 μmol/Lhr | Clearance [2, 5]: 243.3 ± 49.4 mL/h | Cmax [2, 5]: 449 ± 168 µM | AUC [2, 6]: 2086.2±743.2 μmol/Lhr | Clearance [2, 6]: 185.0 ± 52.6 mL/h | AUC [2, 7]: 751.3 ± 181.7 μmol/Lhr | Clearance [2, 7]: 246.3 ± 56.6 mL/h | AUC [2, 8]: 1087.1 ± 441.8 μmol/Lhr | Clearance [2, 8]: 270.4 ± 126.4 mL/h | AUC [2, 9]: 1226.9 ± 571.2 μmol/Lhr | Clearance [2, 9]: 314.9 ± 108.7 mL/h | dose dependence of pharmacokinetics ([2]; dose levels 30, 45 and 60 mg/kg): linear pharmacokinetics; also recorded: linear with dose level | Cmax ([2]; human, plasma, po, 30 mg/kg, Cmax, dose level 30 mg/kg oral): 45 µg/mL | Cmax ([2]; human, plasma, po, 45 mg/kg, Cmax, dose level 45 mg/kg oral): 73.7 µg/mL | Cmax ([2]; human, plasma, po, 60 mg/kg, Cmax, dose level 60 mg/kg oral): 122 µg/mL | blood concentrations reached ([2]; single agent, highest concentrations reached in this study): 700 µM | patients with decreased FDG uptake by day 2 of therapy (FDG uptake; FDG-PET, dose level 2 or 3): Five of eight and five | Day 2 SUV (ratio site/liver) (FDG uptake; patient 5, lung, dose level 2, chest, baseline 6.3): 11.6 | Day 2 SUV (ratio site/liver) (FDG uptake; patient 6, cervical, dose level 2, mediastinum, baseline 4.3): 2 | Day 2 SUV (ratio site/liver) (FDG uptake; patient 7, prostate, dose level 3, L1 vertebral body, baseline 1.2): 1 | Day 2 SUV (ratio site/liver) (FDG uptake; patient 8, prostate, dose level 3, ischium, baseline 2.8): 2.0 | Day 2 SUV (ratio site/liver) (FDG uptake; patient 11, prostate, dose level 2, ilium, baseline 3.8): 3 | patients with a decrease in p62 level at 24 hr (p62): Five of six | cycles on study with radiographically stable disease ([3]; individual patients with CRPC): 8 cycles and 12 cycles and 21 cycles | declines in PSA ([3]; seven patients with prostate cancer who completed study therapy): no declines | effect in prostate cancer cell lines (prostate cancer cells; autophagy a mechanism of resistance): cytotoxic effect | effect on prostate cancer cells (prostate cancer cells; preclinical studies): cytotoxic

Source: article PMC4142700 (The Prostate, 2010)
